Measured values pooled from the literature.
Compare with care: the assays were run in different laboratories.
Target: Dual specificity tyrosine-phosphorylation-regulated kinase 2 (DYRK2, Homo sapiens, UniProt Q92630)
Method: competition with immobilised ligand
One construct used (Q92630 1-601): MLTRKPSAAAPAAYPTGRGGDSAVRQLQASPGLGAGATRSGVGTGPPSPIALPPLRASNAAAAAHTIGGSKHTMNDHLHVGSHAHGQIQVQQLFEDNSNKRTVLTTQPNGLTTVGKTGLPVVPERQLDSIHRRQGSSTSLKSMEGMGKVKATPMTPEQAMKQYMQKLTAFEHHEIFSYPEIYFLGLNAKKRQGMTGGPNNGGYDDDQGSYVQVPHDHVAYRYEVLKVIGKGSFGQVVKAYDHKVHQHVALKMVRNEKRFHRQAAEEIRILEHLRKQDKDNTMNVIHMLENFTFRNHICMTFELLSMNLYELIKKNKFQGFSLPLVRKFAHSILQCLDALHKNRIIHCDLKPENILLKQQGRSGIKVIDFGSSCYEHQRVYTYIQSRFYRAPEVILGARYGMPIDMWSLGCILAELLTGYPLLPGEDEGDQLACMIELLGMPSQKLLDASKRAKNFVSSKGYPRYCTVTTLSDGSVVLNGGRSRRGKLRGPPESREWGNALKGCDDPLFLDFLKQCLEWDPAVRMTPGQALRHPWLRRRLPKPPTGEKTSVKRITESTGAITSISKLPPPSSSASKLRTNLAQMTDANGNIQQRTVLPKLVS

SMILES | effect on | concentration | remaining binding
FC(F)(F)Oc1cccc(-c2cnc3ccc(-c4ccncc4)nn23)c1 | cell-free assay | 5 µM | 5%
C[C@H](c1ccc(F)cc1)N(Cc1cccc(C(=O)O)c1)C(=O)c1cnc2ccccc2c1 | cell-free assay | 1 µM | 85%
O=C(c1ccc(Nc2ncc(Cl)c(-c3ccc(Cl)s3)n2)cc1)N1CCC(N2CCCC2)CC1 | binding | 1 µM | 3.8%
O=C(Nc1ccc(Oc2ccc(F)cc2)cc1)N1CCc2ncccc2[C@H]1c1ccc(F)cc1 | cell-free assay | 1 µM | 84%
COc1cnc(Nc2cccc(S(N)(=O)=O)c2)nc1N1CCN(c2ccccc2)C(=O)C1 | binding | 1 µM | 56%
O=C(c1ccc(Nc2nccc(-c3cc4ccccc4s3)n2)cc1)N1CCC(N2CCCC2)CC1 | binding | 1 µM | 3.9%
CN(C(=O)c1ccccc1)c1cc(N(C)c2ccc3c(c2)CCc2ccc(C(=O)NCCN4CCOCC4)cc2C3=O)ccc1F | cell-free assay | 1 µM | 82%
Nc1ncc2c(n1)-c1c([nH]c3ccc(C#CC4CC4)cc13)CCCC2 | binding | 1 µM | 100%
CCCOc1ccc([C@H]2[C@H](C(=O)O)[C@@H](c3ccc4c(c3)OCO4)CN2CC(=O)Nc2c(CC)cccc2CC)cc1 | cell-free assay | 1 µM | 74%
CNC(=O)[C@@H]1CC[C@@H](n2c(-c3ccc4cnccc4c3)nc3ccc(C(=O)NCc4cccc(C(N)=O)c4)cc32)C1 | binding | 1 µM | 86%
c1cncc(-c2cccc(Nc3nccc(NC4CCCCC4)n3)c2)c1 | binding | 10 µM | 78%
O=C(c1ccc(Nc2ncc(Cl)c(-c3cc4ccccc4s3)n2)cc1)N1CCC(N2CCCC2)CC1 | binding | 1 µM | 3.1%
O=C(Nc1c[nH]nc1C(=O)NC1CCNCC1)c1cc(F)cc(F)c1 | binding | 1 µM | 4.8%
